This is a sample that favours compounds with a hit; in the whole collection about 0.9% have one here.
DDE Tn7 FP inh – inhibitors of Tn7 peptide binding to fibrin DD(E), primary screen, biochemical, fluorescence polarization, human fibrin, Tn7 probe; actives 0.13% (n = 370,000); inhibition, % at 8.3 µM; FP displacement of FITC-Tn7 peptide from fibrin DD(E); 0% = median of compound wells per plate; Fibrinogen beta chain (Homo sapiens), P02675;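 active = inhibition above the mean of compounds falling within the control limits plus 3 SD of them, cut at about 14% in these data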;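 also: 0% = plate median of compound wells and 100% = 10 µM Aha-Tn7 peptide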
Target sequence (P02675 whole entry, looked up): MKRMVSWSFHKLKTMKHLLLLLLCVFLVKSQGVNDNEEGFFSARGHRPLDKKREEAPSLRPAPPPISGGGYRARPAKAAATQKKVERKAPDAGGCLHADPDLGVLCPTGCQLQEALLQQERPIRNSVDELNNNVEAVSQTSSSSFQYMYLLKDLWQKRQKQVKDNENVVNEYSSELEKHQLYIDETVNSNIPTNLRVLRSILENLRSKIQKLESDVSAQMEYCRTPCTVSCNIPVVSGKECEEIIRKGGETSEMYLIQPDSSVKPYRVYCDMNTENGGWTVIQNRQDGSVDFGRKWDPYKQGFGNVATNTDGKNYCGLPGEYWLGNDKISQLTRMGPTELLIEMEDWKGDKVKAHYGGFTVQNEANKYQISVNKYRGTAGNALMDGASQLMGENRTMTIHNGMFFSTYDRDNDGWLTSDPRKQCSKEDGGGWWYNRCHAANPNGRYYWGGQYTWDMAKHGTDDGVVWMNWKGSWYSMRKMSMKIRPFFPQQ
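Test system – human fibrin DD(E) · Times – 10 min preincubation, 3 h with tracer, room temperature · Detection – fluorescence polarization of the labelled Tn7 tracer · Measure – percent inhibition normalized to high-control wells · Benchmarks – high control wells with 10 µM unlabelled Aha-Tn7 peptide (full inhibition) · Repeats – singlicate testing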
MT1-MMP act inh – blockers of MT1-MMP proenzyme processing, primary screen, HT1080 RFP-PRO-GFP cells, GFP/RFP fluorescence; GFP/RFP ratio fluorescence, overnight; percent of plate control window, DMSO zero; GFP/RFP ratio change, % at 20 µM; actives 0.061% (n = 360,000);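 active = GFP/RFP ratio change of at least 30% with cell ATP level not reduced by more than half and red fluorescence within 50% of control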
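Test system: HT1080 cells expressing an RFP-PRO-GFP fluorescent reporter construct / Compound dosing: single-point 20 µM compound, 1% DMSO / Schedule: cells overnight before dosing, compound overnight, 37 °C, 5% CO2 / Evaluation: GFP/RFP fluorescence ratio / Control set: DMSO and RFP-L50D-GFP cell wells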
PolyA inhibitor – polyadenylation inhibitors in yeast reporter cells, primary screen, luminescence, S. cerevisiae; S. cerevisiae SKY197-pL101 polyadenylation reporter, beta-gal luminescence; efflux-impaired pdr1/pdr3 knockout yeast; score 100 = 6 SD above DMSO; activity score, % at 12 µM; actives 0.02% (n = 300,000); AID 1875, 2009;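 active = lowest replicate activity score at least 50, where 100 means six control SD above control mean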;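 also: yeast exposed to compound for 9 h at 30 °C; higher score means more reporter readthrough which indicates perturbed polyadenylation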
DAGLB inhibitor – DAGLB lipase inhibitors, primary screen, biochemical, fluorescence, HTS; Diacylglycerol lipase-beta (Homo sapiens), Q8NCG7; HEK293T DAGLB membrane lysate, EnzChek fluorogenic substrate; inhibition, % at 5.17 µM; actives 0.059% (n = 340,000); AID 504411, 2011; in the data active = inhibition above about 34%;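 also: 0% = enzyme with vehicle and 100% = wells lacking enzyme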
DDE Tn6 FP inh – inhibitors of Tn6 peptide binding to fibrin DD(E), primary screen, biochemical, fluorescence polarization, human fibrin, Tn6 probe; inhibition, % at 8.3 µM; actives 0.21% (n = 370,000); Fibrinogen beta chain (Homo sapiens), P02675; Fibrin DD(E) TRITC-Tn6 fluorescence polarization displacement;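 active = inhibition above a per-campaign cutoff: mean of compounds within control limits plus 3 SD, cut at about 15% in these data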;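 also: 0% = median of all compound wells on the plate and 100% = blocking peptide control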
SKN-1 inh – suppressors of acrylamide-induced Pgst-4::GFP reporter in worms, primary screen, SKN-1 inhibitor project, whole organism, uHTS, GFP/RFP fluorescence ratio, strain VP596. C. elegans VP596 Pgst-4::GFP/RFP ratio, 24 h. inhibition, % at 21.8 µM. actives 0.49% (n = 360,000);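 active = interference check ratio from 0.5 to 1.5 plus GFP to RFP signal ratio inhibition reaching or exceeding a fixed threshold, cut at about 30% in these data, passing the limit was not always enough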
MT1-MMP conf – MT1-MMP activation inhibitors, hit retest, confirmation, single concentration, fluorescence, HT1080 RFP-PRO-GFP cells. shares compounds with MT1-MMP act inh. GFP and RFP fluorescence ratio, overnight. inhibition, % at 20 µM. actives 10% (n = 200). AID 652235, 2013;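 active = inhibition of at least 50% in the primary cell screen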
* hit, by the source's call; x = not tested or not shown.

SMILES	DDE Tn7 FP inh	MT1-MMP act inh	PolyA inhibitor	DAGLB inhibitor	DDE Tn6 FP inh	SKN-1 inh	MT1-MMP conf
Cc1cc2ccccc2n1CCNC(=O)COc1ccccc1	-6	40*	1	4	13	49	4
Cc1cccc(-c2nnc(SCC(=O)Nc3ccc(-c4nc5ccc(C)cc5s4)cc3)n2Cc2ccco2)c1	6	x	x	x	-8	x	x
C=CCn1c(COc2ccc(Cl)cc2)nnc1SCC(=O)c1ccc(-c2ccccc2)cc1	-3	x	x	x	3	x	x
O=C(Nc1ccc(S(=O)(=O)Nc2ccccc2)cc1)C1COc2ccccc2O1 (centres undefined)	-2	31*	2	0	-1	1	7
C=CCN1C(=O)[C@H](CC(=O)NCc2ccc(C)o2)[C@@]2(C(=O)OCC)CCCC=C12	6	x	x	x	4	x	x
CC1(C)CC(=O)C(C(=O)c2ccccc2)C(=O)C1	-3	-1	-6	-1	9	-3	x
C[C@H]1[C@H](N(Cc2ccccc2)Cc2ccccc2)CC[C@@]23CCCN2C(=O)CCC[C@@H]13	-4	x	x	x	-6	x	x
COc1ccc(Nc2cc(C(=O)NCCCN3CCOCC3)c3ccccc3n2)cc1	3	-3	-2	2	-3	-1	x
CCC(=O)N1CCC1(C)C(=O)Nc1ccc(F)cc1 (centres undefined)	9	34*	x	x	4	6	0
Cc1cc(C)c(S(=O)(=O)/N=C2\C=C(NS(=O)(=O)c3ccccc3)C(=O)c3ccccc32)c(C)c1	-2	41*	-7	22	-2	13	28
CN1/C(=C\C(=O)CN2C(=O)NC3(CCCCCC3)C2=O)C(C)(C)c2ccccc21	-3	34*	-1	1	-7	57	27
C[C@H](CO)N1C[C@H](C)[C@@H](CN(C)S(=O)(=O)c2ccc(F)cc2)Oc2ccc(NC(=O)CCN3CCOCC3)cc2C1=O	0	32*	x	1	5	13	-1
O=C(/C=C\Nc1ccc2c(c1)OCO2)c1cccs1	1	-9	1	-3	2	30	x
Cc1ccccc1N1CC(=O)N(c2ccccc2C)CC1=O	-5	36*	-1	0	3	24	13
COc1cc(/C=C/c2cc(OC(C)=O)c3ccccc3n2)c(OC(C)=O)c([N+](=O)[O-])c1	0	37*	-8	1	-2	4	24
Cc1cc(NC(=O)CSc2nnc(-c3ccoc3C)n2N)no1	0	1	8	-2	-10	-3	x
O=S1(=O)C=CCN1Cc1cn(Cc2ccc(F)cc2)nn1	0	x	x	x	-3	x	x
Cc1ccccc1C1=C/C(=C(\SS/C(C(=O)c2ccc(OCC(=O)O)c(Cl)c2Cl)=C2\C=C(c3ccccc3C)SS2)C(=O)c2ccc(OCC(=O)O)c(Cl)c2Cl)SS1	-2	34*	x	7	-1	-2	41
CCOC(=O)C1=C(C)N=c2s/c(=C\c3ccc(OC(C)=O)c(OCC)c3)c(=O)n2C1/C=C/c1ccccc1 (centres undefined)	-3	42*	-6	-2	-3	33	-17
O=C(O)c1cc(S(=O)(=O)Nc2ccc3oc(=O)sc3c2)ccc1O	-7	x	9	x	-1	x	x
CCC(CO)Nc1cccc2c1S(=O)(=O)N(Cc1cn(Cc3cccc(F)c3)nn1)Cc1ccccc1O2 (centres undefined)	-8	x	x	x	-10	x	x
Cc1cccc[n+]1CC(=O)/C=C1\N(C)c2ccccc2C1(C)C	4	41*	2	1	3	51	47
COc1ccc(Br)cc1CNc1ccc(O)cc1	-2	52*	x	6	9	-4	0
Cc1n[nH]c(C)c1S(=O)(=O)NC(C)Cc1ccccn1 (centres undefined)	-4	x	x	x	-7	x	x
COc1ccc(-n2c(Cc3cccs3)nnc2SCC(=O)Nc2ccc(OCc3ccccc3)cc2)cc1	-1	x	x	x	2	x	x
SMILES	DDE Tn7 FP inh	MT1-MMP act inh	PolyA inhibitor	DAGLB inhibitor	DDE Tn6 FP inh	SKN-1 inh	MT1-MMP conf
CNc1ccccc1C(C)(C)c1cc(-c2cccc(OC)c2)no1	0	47*	-14	x	3	73	54*
CCNC(=O)C[C@H]1CC[C@H]2[C@@H](COc3ccc(NC(=O)Nc4ccccc4)cc3C(=O)N2C)O1	6	x	x	x	4	x	x
CC(=O)c1ccc([C@H](O)[C@@H](C(=O)N(C)c2ccccc2)C2CC2)cc1	-6	x	x	x	-1	x	x
O=C(O)Cn1cc(/C=C2\SC(=O)N(c3ccccc3)C2=O)c2ccccc21	4	0	7	0	5	18	x
COc1cc(NS(=O)(=O)c2ccc(C)cc2)c2c(c1N)C(=O)c1ccccc1C2=O	-7	47*	x	11	-1	36*	22
O=S(=O)(c1ccc2nc(COc3ccc(Cl)cc3Cl)[nH]c2c1)N1CCOCC1	-1	35*	-19	-6	-6	-12	14
CCCCC(=O)NCc1ccc2c(c1)cc(C)n2C	0	47*	-5	-2	12	50*	10
Cc1ccc(C)c(Nc2nc(N)c3ccccc3n2)c1	4	31*	25	0	3	-1	19
Fc1ccc(-c2cc(-c3nnc4sc(Cc5cccs5)nn34)[nH]n2)cc1	0	x	x	x	4	x	x
CCN1C(=O)/C(=C2\C=Cc3ccccc3N2CC)SC1=S	-4	99*	-35	10	-2	21	43
CCCS(=O)(=O)NCc1ccc2c(c1)cc(C)n2C	-5	34*	9	5	7	53*	10
O=C(/C=C(\c1ccc(Cl)cc1)n1cncn1)c1ccc(Cl)cc1	x	31*	-10	-1	x	-5	28
COc1cc(NC(=O)CN(C)Cc2ccc(OC(F)F)cc2)c(C)cc1[N+](=O)[O-]	4	-1	6	-4	9	6	x
Cc1cc2cc(CNC(=O)c3ccc(S(=O)(=O)N4CCCCC4)cc3)ccc2n1C	2	40*	-10	5	164*	62*	4
Cc1ccc(CSc2nc3c(c(N(C)C)n2)CCCC3)cc1	3	-9	-19	-13	-8	4	x
O=C(CSc1nc2ccc(Nc3nc(N4CCOCC4)nc(N4CCOCC4)n3)cc2s1)Nc1ccccc1Cl	-3	-1	7	3	6	12	x
